Efflux pump mplx = inhibitors of Candida efflux pumps in yeast, primary screen, S. cerevisiae, Nile Red, multiplex | S. cerevisiae Candida pump triplex | actives 0.44% (n = 330,000) | AID 485275, 2010 | inhibition, % at 10 µM;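 active = plate passing quality check with inhibition over a set limit, or well fluorescence over plate mean plus 4 SD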;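 note: Nile Red retained in pooled yeast measured as flow cytometry median fluorescence; 0% = buffer negative control and 100% = Enniatin B positive control; higher means more Nile Red kept so more efflux inhibition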
MT1-MMP act inh = blockers of MT1-MMP proenzyme processing, primary screen, HT1080 RFP-PRO-GFP cells, GFP/RFP fluorescence. GFP/RFP ratio fluorescence, overnight; percent of plate control window, DMSO zero. GFP/RFP ratio change, % at 20 µM. actives 0.061% (n = 360,000);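 active = GFP/RFP ratio change of at least 30% with cell ATP level not reduced by more than half and red fluorescence within 50% of control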
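Test system: HT1080 RFP-PRO-GFP cells; Benchmarks: DMSO and RFP-L50D-GFP cell wells; Timing: cells overnight before dosing, compound overnight, 37 °C, 5% CO2; Compound: one 20 µM compound dose with 1% DMSO; Read-out: GFP/RFP fluorescence ratio.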
HGIII-sPLA2 inh = human group III sPLA2 inhibitors, primary screen, biochemical, QFRET, BODIPY PC-A2 liposome substrate. Group 3 secretory phospholipase A2 (Homo sapiens), Q9NZ20. QFRET BODIPY PC-A2 liposome hydrolysis, fluorescence. inhibition, % at 12.2 µM. actives 0.56% (n = 370,000). AID 743126, 2013;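 active = inhibition above mean plus 3 SD of compounds lying within the high and low control bounds, cut at about 19% in these data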;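 note: 0% = median of test compound wells and 100% = no enzyme DMSO wells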
Target sequence (Q9NZ20 whole entry, looked up): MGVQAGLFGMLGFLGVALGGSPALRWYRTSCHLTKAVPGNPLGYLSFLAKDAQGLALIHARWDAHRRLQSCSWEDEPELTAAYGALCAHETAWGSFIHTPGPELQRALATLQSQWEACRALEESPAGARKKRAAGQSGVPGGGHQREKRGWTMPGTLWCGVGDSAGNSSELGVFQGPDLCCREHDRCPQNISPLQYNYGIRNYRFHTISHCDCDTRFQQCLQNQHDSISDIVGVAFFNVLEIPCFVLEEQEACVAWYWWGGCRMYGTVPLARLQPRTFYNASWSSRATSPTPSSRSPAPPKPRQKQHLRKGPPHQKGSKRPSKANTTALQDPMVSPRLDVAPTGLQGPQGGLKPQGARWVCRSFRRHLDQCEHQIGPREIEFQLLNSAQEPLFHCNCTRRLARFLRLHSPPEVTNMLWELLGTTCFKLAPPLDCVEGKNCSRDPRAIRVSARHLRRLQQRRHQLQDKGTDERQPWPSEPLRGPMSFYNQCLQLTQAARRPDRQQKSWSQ
TAG inh = inhibitors of triacylglycerol accumulation, primary screen, cell-based, uHTS, fluorescence, H9c2. H9c2 cells, Nile Red lipid (TAG) fluorescence; cells loaded with 200 µM oleic acid. inhibition, % at 12.5 µM. actives 0.66% (n = 230,000). AID 651582, 2012;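 active = pattern-corrected inhibition of lipid staining of at least 50% with the nuclear-stain viability signal not falling by more than 50%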;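 note: 0% = DMSO wells and 100% = triacsin C control wells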
TAG conf = triacylglycerol accumulation inhibitors, retest, confirmation, cell-based, single concentration, Nile Red fluorescence, H9c2; shares compounds with TAG inh; H9c2 lipid accumulation; cells loaded with 200 µM oleic acid; inhibition, % at 12.5 µM; actives 71% (n = 990);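 active = mean inhibition across replicates of 40% or more; inactive = mean inhibition below 40%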;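 note: plate controls were DMSO only wells for no effect and Triacsin C treated wells for full effect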
* marks the source's active call; other numbers are inactive results; x = no result given. Hits are enriched below; roughly 1.3% of the tested compounds scored in any of these assays.

SMILES	Efflux pump mplx	MT1-MMP act inh	HGIII-sPLA2 inh	TAG inh	TAG conf
Cc1ccccc1OCCNc1cc(N2CC(C)NC(C)C2)ccc1[N+](=O)[O-] (configuration not stated)	-0.1	-4.6	-2.0	56.2*	62.1*
Cc1ccc(NC(=O)C(C)N2C(=O)c3ccccc3C2=O)cc1S(=O)(=O)N1CCOCC1 (configuration not stated)	x	0.8	-2.2	-4.3	x
Cc1ccc(F)c(Oc2cc(NN3CCCCC3)c([N+](=O)[O-])cc2[N+](=O)[O-])c1	-0.2	-2.1	3.2	50.5*	7.0
COc1ccc(C(=O)NCc2cccnc2)cc1OC	-0.1	9.4	4.8	x	x
Cc1ccc(-n2nc3c(=O)n(CCCC(=O)NCc4ccccc4C)nc(C)c3c2C)cc1	0.0	6.4	0.1	x	x
CCOC(=O)C(NC(=O)CC)(Nc1ccc(S(N)(=O)=O)cc1)C(F)(F)F (configuration not stated)	-0.1	-0.2	-2.1	-2.1	x
Cc1ccc(NC(=O)CN(C)C(=O)C(C)N2CCN(Cc3ccccc3C)CC2)cc1 (configuration not stated)	0.3	-3.3	9.2	-4.1	x
COc1ccc2[nH]c(=O)c3c(c2c1)OC(C)(C)C=C3	-0.2	-11.9	-7.7	5.7	x
O=C1CCCC2=C1C1(CCCC1)N=C(Nc1nc3cc(-c4ccccc4)ccc3o1)N2	x	-30.7	3.8	62.4*	70.8*
CC(C)C[C@H]1CNC(=S)N1CC1CCCN1C[C@H](CC(C)C)N1C[C@H](CC(C)C)N(CC2CCCCCC2)C1=S (some centres not stated)	x	-4.1	3.5	62.3*	55.3*
COc1ccccc1NC(=O)c1ccccc1S(=O)(=O)c1ccc([N+](=O)[O-])cc1	0.1	0.7	3.2	53.9*	-10.7
COc1ccc(-c2cnc3c(NC=O)cc(-c4cccc(NS(C)(=O)=O)c4)cn23)cc1OC	x	4.9	-7.0	64.8*	58.4*
COc1ccc(Nc2cccc3ccccc23)cc1	0.0	-19.3	9.7	64.9*	12.5
CCn1cc(/C=C(\NC(=O)c2ccccc2Cl)C(=O)NCCN2CCOCC2)c2ccccc21	-0.1	0.3	-3.6	x	x
COc1ccc2cc3cc(C(=O)NCCc4ccc(OC)c(OC)c4)oc3nc2c1	0.1	4.5	-4.4	67.0*	43.9*
COc1ccc([N+](=O)[O-])cc1N/C(=N/S(=O)(=O)c1ccccc1)c1ccccc1	0.3	-2.5	-10.6	-19.6	x
Cc1cccc(NC(=O)C(C)Sc2nc3ccccc3c(=O)n2CCCN2CCOCC2)c1 (configuration not stated)	0.3	9.0	2.9	52.9*	56.9*
COc1ccc2nc3cc([N+](=O)[O-])ccc3c(NNc3ccc([N+](=O)[O-])cc3)c2c1	x	-2.0	1.1	50.5*	43.6*
CCCCN(C(=O)CSc1nnc2ccccn12)c1c(N)n(Cc2ccccc2)c(=O)[nH]c1=O	-0.1	-3.2	5.6	3.5	x
Cc1nn(CC(=O)NCCc2cccs2)c(=O)c2nn(-c3ccccc3)c(C)c12	0.1	x	4.0	x	x
CC(C)(C)c1csc(NC(=O)c2cccs2)n1	0.1	-48.9	-7.9	72.8*	34.2
CCC1=Nc2cc(C(=O)NCCCOC)ccc2Sc2ccccc21	-0.2	13.0	1.2	61.0*	44.6*
O=C(O)c1ccccc1CC(CCc1ccccc1)C(=O)O (configuration not stated)	x	2.0	2.0	1.6	x
CC(C)=CCNc1ncnc2c1c(C#N)cn2C1OC(CO)C(O)C1O (configuration not stated)	x	-2.3	-0.3	58.3*	46.1*
O=C(/C=C\c1ccccc1)Oc1cccc2cccnc12	-0.1	-10.4	4.6	0.8	x
SMILES	Efflux pump mplx	MT1-MMP act inh	HGIII-sPLA2 inh	TAG inh	TAG conf
CCC1=Nc2cc(C(=O)NCCN3CCCC3)ccc2Sc2ccccc21	0.2	3.3	3.8	x	x
N/C(=N\c1nc2ccccc2o1)NC(=O)c1ccc(F)cc1	0.2	x	1.6	65.9*	44.6*
Cc1ccc(C(=O)CCC(=O)OCC(=O)N(CC(C)C)c2c(N)n(Cc3ccccc3)c(=O)[nH]c2=O)cc1	-0.3	0.4	-4.5	-9.9	x
COc1ccccc1-c1cc(NC=O)c2ncc(-c3cccc(C(=O)N(C)C)c3)n2c1	x	6.4	6.6	58.8*	68.2*
Cc1[nH]c2ccccc2c1/C=N/Nc1nc(Nc2ccc(F)cc2)nc(N2CCOCC2)n1	-0.2	-3.4	-5.8	75.7*	85.8*
COc1cccc(/C=C/C(=C2/C(=O)N(c3ccccc3)N=C2C)c2ccc(C)cc2)c1OC	-0.2	6.7	6.5	111.5*	128.6*
Cc1cc(NC(=O)c2sccc2C)n(-c2nc3ccccc3[nH]2)n1	0.1	5.7	-3.4	63.7*	59.0*
COc1cc(C#Cc2c(-c3cncn3C)n(C)c3ccc(-c4cc(OC)c(OC)c(OC)c4)cc23)cc(OC)c1	0.1	-12.2	15.1	60.7*	76.5*
O=C(Nc1cccc(NS(=O)(=O)c2ccc(S(=O)(=O)NC3CC3)cc2)c1)c1ccccn1	0.1	4.0	-29.7	56.3*	24.6
Oc1cccc(/C=N/Nc2cc(N3CCOCC3)nc(N3CCOCC3)n2)c1	0.0	-1.4	0.9	121.1	x
O=C(NCC(c1ccc(F)cc1)N1CCOCC1)c1ccc([N+](=O)[O-])o1 (configuration not stated)	0.1	4.0	8.7	50.8*	75.7*
CC(=O)c1ccc(-c2cnc3c(NC=O)cc(-c4ccc(C(=O)NC5CC5)cc4)cn23)cc1	x	-17.7	-2.4	54.3*	51.5*
CCOc1ccc(S(=O)(=O)N2CCN(C(=O)c3cccnc3)CC2)cc1	-0.1	-1.0	0.9	x	x
Cc1ccc(C)c(S(=O)(=O)N2CCC(c3nc4c(nnn4Cc4ccc(F)cc4)c(=O)[nH]3)CC2)c1	-0.1	1.8	-37.2	-30.3	x
Cc1ccc(C2=NN(S(C)(=O)=O)C(c3cccs3)C2)cc1 (configuration not stated)	0.2	x	-7.9	-34.8	x
COc1ccc(Cc2n[nH]c(=S)o2)cc1	0.1	1.4	6.1	55.5*	3.0
O=C(/C=C/c1ccccc1)Oc1cccc2cccnc12	0.0	2.1	10.1	50.5*	-4.6
c1ccc(-c2csc(CN3CCCCC3)n2)cc1	x	-1.1	-0.7	-1.2	x
C#CCN(C[C@@H]1[C@@H](OC(=O)NCC2CCCCC2)[C@@H](OC(=O)NCC2CCCCC2)CN(C(=O)OC(C)C)N1C(=O)OC(C)C)S(=O)(=O)c1ccc(C)cc1	x	-14.9	-2.9	50.6*	61.2*

Source: PubChem BioAssay
